Assay results published in ChEMBL document CHEMBL1156698, “Syntheses of tetrahydroisoquinoline derivatives that inhibit NO production in activated BV-2 microglial cells” (Eur J Med Chem, 2008).

Key:
Format in all cases: functional
Design in all cases: scale not given: the % may be the effect or the level left
BV-2 [1] = assay: Inhibition of LPS-induced NO production in mouse BV2 microglia cells assessed as nitrite levels at 100 uM relative to untreated control
Outline: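 BV-2 microglia seeded 2 × 10^5 cells/well in 24-well plates. After 24 h, fresh medium with LPS ([…]) and compound in DMSO added at the same time. After 24 h, nitrite in the medium measured by Griess reaction (sulfanilamide, naphthylethylenediamine, H3PO4) with absorbance at 540 nm. Given as % of LPS-activated cells.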

BV-2 [2] = assay: Inhibition of LPS-induced tetrahydrobiopterin production in mouse BV2 microglia cells assessed as tetrahydrobiopterin levels at 50 uM relative to untreated control
Outline: (§1)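 BV-2 cells in 24-well plates (2 × 10^5/well) stimulated with LPS ([…]) in fresh medium together with compound in DMSO for 24 h. Medium was treated with phosphoric acid and acidic iodine (I2/KI in trichloroacetic acid) for 1 h in the dark. Oxidation stopped with ascorbic acid, then centrifuged and diluted. BH4 given as % of LPS-activated cells.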

BV-2 [3] = assay: Inhibition of LPS-induced tetrahydrobiopterin production in mouse BV2 microglia cells assessed as tetrahydrobiopterin levels at 100 uM relative to untreated control; outline: as §1
BV-2 [4] = assay: Inhibition of LPS-induced tetrahydrobiopterin production in mouse BV2 microglia cells assessed as tetrahydrobiopterin levels at 60 uM relative to untreated control; outline: as §1
BV-2 [5] = assay: Inhibition of LPS-induced tetrahydrobiopterin production in mouse BV2 microglia cells assessed as tetrahydrobiopterin levels at 30 uM relative to untreated control; outline: as §1
BV-2 [6] = assay: Inhibition of LPS-induced tetrahydrobiopterin production in mouse BV2 microglia cells assessed as tetrahydrobiopterin levels at 10 uM relative to untreated control; outline: as §1

| SMILES | Activity (BV-2 [1]) [%] | also measured |
| --- | --- | --- |
| CCCCN1CCc2cc(OC)c(O)cc2C1 | 111 |  |
| COc1cc2c(cc1O)CN(CC1CCCCC1)CC2 | 63 |  |
| COc1cc2c(cc1O)CN(C(=O)CC(C)C)CC2 | 90 |  |
| COc1cc2c(cc1O)C(CC(C)C)N(C(C)=O)CC2 (stereo not given) | 113 |  |
| CCCC1c2cc(O)c(OC)cc2CCN1C(C)=O (stereo not given) | 84 |  |
| CCC1c2cc(O)c(OC)cc2CCN1C(C)=O (stereo not given) | 50 |  |
| COc1cc2c(cc1O)C(C1CC1)N(C(C)=O)CC2 (stereo not given) | 60 |  |
| COc1cc2c(cc1O)CN(C(=O)C(C)C)CC2 | 82 |  |
| COc1cc2c(cc1O)C(C1CCC1)N(C(C)=O)CC2 (stereo not given) | 69 |  |
| COc1cc2c(cc1O)C(C(C)C)N(C(C)=O)CC2 (stereo not given) | 39 |  |
| COc1cc2c(cc1O)CN(C(C)=O)CC2 | 46 | Activity (BV-2 [2]): 79%; Activity (BV-2 [3]): 55% |
| COc1cc2c(cc1O)C(Cc1ccccc1)N(C(C)=O)CC2 (stereo not given) | 96 |  |
| COc1cc2c(cc1O)C(c1ccccc1)N(C(C)=O)CC2 (stereo not given) | 51 |  |
| COc1cc2c(cc1O)C(C)N(C(C)=O)CC2 (stereo not given) | 40 | Activity (BV-2 [4]): 59%; Activity (BV-2 [5]): 59%; Activity (BV-2 [6]): 99%; Activity (BV-2 [3]): 52% |
| COc1cc2c(cc1O)CN(C(=O)C1CCCCC1)CC2 | 64 | Activity (BV-2 [4]): 71%; Activity (BV-2 [5]): 95%; Activity (BV-2 [3]): 63% |
| CCC(=O)N1CCc2cc(OC)c(O)cc2C1 | 36 | Activity (BV-2 [4]): 72%; Activity (BV-2 [6]): 86%; Activity (BV-2 [3]): 51% |
| CCCN1CCc2cc(OC)c(O)cc2C1 | 82 |  |
| CCCC(=O)N1CCc2cc(OC)c(O)cc2C1 | 74 |  |
